Experimental data from the EternaBench riboswitch data.

Test system: MS2 coat protein
Test: apparent Kd, MS2 coat protein; higher = weaker binding; RNA-MaP array; FMN 200 µM where present
How it was run: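 Green signal was scaled to red-channel RNA signal and control-cluster median Fmax, and the apparent Kd was taken as the median of filtered per-cluster binding-curve fits. The binding series used SNAP-549-labelled MS2 coat protein from 0.7 or 1.5 nM, doubling to 3 µM, on designs transcribed by stalled E. coli RNA polymerase on Illumina sequencing-chip clusters. Each series ran without and then with constant ligand in 100 mM Tris-HCl pH 7.5, 80 mM KCl, 4 mM MgCl2, BSA, DTT, yeast tRNA and Tween-20.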

[1] = designed as: OFF switch for flavin mononucleotide, no ligand
[2] = ligand present: flavin mononucleotide, designed as: OFF switch for flavin mononucleotide
[3] = designed as: ON switch for flavin mononucleotide, no ligand
[4] = ligand present: flavin mononucleotide, designed as: ON switch for flavin mononucleotide

Sequence | apparent Kd [1] [nM] | apparent Kd [2] [nM] | apparent Kd [3] [nM] | apparent Kd [4] [nM]
UACGGGAGUGGAGGAUAUGCGUAGUACGCUAGAGCAGAAGGCCACAUGAGGAUCACCCAUGUGUCGUCGAAUGCGAUACGCUGG | 17.6 | 77.3 |  | 
GACAUGAGGAUCACCCAUGUCCCUCCAGAAGGCUGGCGCGCGAAACCUAUCUCGGUUCCGCGCACAGAGGAUAUGGGCGGUUGG |  |  | 181 | 29.8
GAGAAGAAGUUAGGAUAUUGGAUAGGGACGGAAUAAGAAGGAGCACAUACAUGAGGAUCACCCAUGUUAGAAGAAGAGAUCCUC | 545 | 253 |  | 
ACGACGAAAGUCGAACGAUGUAGCAGAAGGACAUGAGGAUCACCCAUGUUAUCUGUAAUAGACAUGUAGGAUAUGCUACAUCGA | 7.89 | 41.5 |  | 
UGACUUAUAUAGAAGGGUAUGUGGGAAUUACAUGAGGAUCACCCAUGUUUUAUAGGAUAUGUAUAUAGUUUUUAAUCAAGUUUA | 46.3 | 37.7 |  | 
CGUGUUGACGAAGGAUAUGGAUACAUGAGGAUCACCCAUGUUUAAUUUGUGAUUUUGUUAAAGUACCAGAAGGUCGAAUACACG | 142 | 118 |  | 
CCAGGCAGUGUGAGGAUAUGCUGGUCCUUGGAUCAGCAGAAGGCACAUGAGGAUCACCCAUGUGAAGAGCUUGG | 23.9 | 115 |  | 
UUGUUAUAUGUAGGAUAUGCAUAUUAUUAUUAUGCAGAAGGACAUGAGGAUCACCCAUGUAUGUUGUUGUUAUAUAUUAUAUAU | 24.8 | 27.8 |  | 
AACAUGCUUGGGUAACCUGGCACAUGAGGAUCACCCAUGUGACAGGAUAUCGACGUAGAUGGCGACGAGAAGGGUCCGAUGGGU | 7.13 | 10.8 |  | 
GGAUUACAUGAGGAUCACCCAUGUGAGGAUAUCGAUGUCCUGUCUUUAGUGCGGGACUCGAGAAGGCACUUGGA | 48 | 159 |  | 
ACCUUAAAAGUGAGGAUAUCUAGGGCCAAAUGGCCGGAGAAGGCACAUGAGGAUCACCCAUGUAACGCCAUGGA | 13.7 | 43.7 |  | 
AAUAACAAGCAGAAGGGUGAAACGAUAUAGUGCACAGGAUAUGCAAUAAUUCUAAACAUGAGGAUCACCCAUGUCUAGCAUAAA |  |  | 28.2 | 9.84
CUUUUGUGAGGAUAUUCGUCAUAAGGUUGUAAACCUGUGACGAAGAAGGCACAUGAGGAUCACCCAUGUGUCCU | 15.7 | 26.4 |  | 
CAGUAUUUCGAAGGAUAUGGUUACAUGAGGAUCACCCAUGUAUUUUUUGUGAUCUUAAAAUUGAUCCAGAAGGUCGUAUAACUG | 101 | 232 |  | 
AAUUAUUUUUGAGGAUAUCGUGGUGAAACACCACGAGAAGGCGAGAUACACAUGAGGAUCACCCAUGUGAGCCUGAUGCUUAUG | 16.1 | 14.4 |  | 
CUUCGUAUAGAGGAUAUAGGUUACUGCGGUAUCCUAGAAGGCUGUACAUGAGGAUCACCCAUGUACUUCAGAUC | 13.9 | 18.2 |  | 
GAUGCUAUCCGAGGAUAUUCAUACCGGAAACGGACAUGAGGAUCACCCAUGUGGCGAAAGCCUUGGGAGAAGGCGGAUAGCAUC |  |  | 581 | 23.4
CUUUUGUGAGGAUAUUAGUAGUAAAUAAUUAAAAUUACUACUGAGAAGGCACAUGAGGAUCACCCAUGUUCCUC | 33.2 | 344 |  | 
GGUACUCAAAGAGUACUUGGUCGAACAUGAGGAUCACCCAUGUAGGAUAUGCUAAGCAAGAAGUAGCAGAAGGACAUGUGCAGC | 14.8 | 56.5 |  | 
UGUCGGAGCAGAGGAUAUUACAUGAGGAUCACCCAUGUAUGAACCAAUAGCUGGAAACAGCAAUGUAAGAAGGCUGGUCCGACA | 12.4 | 143 |  | 
UUAGAGGAUUGAGGAUAUGCAGAGAGAUUAUGCGCGUCGCGCACAUGAGGAUCACCCAUGUAAGAGCAGAAGGUAACUAUGAUC | 24.3 | 21.8 |  | 

Sequence | apparent Kd [1] [nM] | apparent Kd [2] [nM] | apparent Kd [3] [nM] | apparent Kd [4] [nM]
AAUGUUUGAUUCCACCUAUACAUGAGGAUCACCCAUGUUAUCGAGGAUAUGCAUUAGAGUGUUUAGCAGAAGGCGAUGUAAUUG | 8.34 | 23 |  | 
GGAUAGGACAGAGGAUAUAUGUGCUAGAGAUACUAGCAAAAUUUCCUCACAUGAGGAUCACCCAUGUAGAAGGCUGUCCUAUCG | 12.9 | 22 |  | 
UGGUUCCUGCAGAAGGUGUAGGCGACUUGCUUGCAAGGAUAUGCACAUGAGGAUCACCCAUGUAGCUAAAAGUUUGCAACGUGG | 12.8 | 65.1 |  | 
ACAUGAGGAUCACCCAUGUGAUGAUCUCCCAUGUUAUAUUUCAGAAGGCUCGUGUGUUUGAUGAGAGAGGAUAUGGAAUAUACG | 377 | 258 |  | 
ACAUAAUACGAGAAGGGAGUACAUGAGGAUCACCCAUGUGCUCAGAUGUACUCAGGAUAUCGGCUGACGCAAGGUUCAGGGAAU | 10.9 | 128 |  | 
UAUGUUAGCACAGGAUAUUGUUAUUAUUUAAUUCAAGAAGGGUGUACAUGAGGAUCACCCAUGUUAUGGUUUUAUCUUUUACAA | 1280 | 457 |  | 
AUCCGGCGUGUAGGAUAUGGAACCGAUUAGGAUCCAGAAGGACAUGAGGAUCACCCAUGUACAUGUAAACAGUCAUCACCGGAA | 10.9 | 65.3 |  | 
UCAUUUAUCACAGGAUAUAUUAGUAUACAGUUGUUUGGCUCUUACAUAUUAAUAGAAGGGUGCAACAUGAGGAUCACCCAUGUA |  |  | 262 | 102
CUAUUCCGAGGAUAUACAUGAGGAUCACCCAUGUCGGGCCUCAGCGUUUAGCGCGUAAGUAGAAGGUGGGUUUC | 32.3 | 37.8 |  | 
GAUGGCUUAGGAUAUCAAAGUUACCACAUGAGGAUCACCCAUGUAUGGGAGAUGGAUAAAUGAGAAGGAGGGUGUU | 174 | 133 |  | 
ACAUGAUCAGGAUAUACAUGAGGAUCACCCAUGUAUUUCAAAAAGGGACUUUCUUAAUGUAGAAGGGAUCUUGU | 14.7 | 33.8 |  | 
CCUUGACAUGAGGAUCACCCAUGUGAGGAUAUGAUGCGAUCGUCGAAAGACGAUAGCAUCAGAAGGCACAUAUG | 23.4 | 95.7 |  | 
CAGCGCUGUCGAGAGGAUAUGCGGUGAUGGACAUGAGGAUCACCCAUGUUAGCGAUAGCAUUACGGUAGAAGGCUCUGCAGCUGC |  |  | 128 | 21
CUUUUGUGAGGAUAUUAGUAGUAAAUAAAUAAAAUUACUACUGAGAAGGUACAUGAGGAUCACCCAUGUUCCUC | 14.8 | 19.3 |  | 
UUCGUGCAGUUUUGCUGUACGCGUACAUGAGGAUCACCCAUGUAGGAUAUGGUAGGCUUUGCUUACUAGAAGGAUAGUGUGAUC | 163 | 33.8 |  | 
GGUUGGCGAGGAUAUACAUGAGGAUCACCCAUGUGGUCCUGUGAAAAAAAAAACCUUUGUAGAAGGCGCGGGUC | 292 | 281 |  | 
UUAAAUCAUGUAGGAUAUGCAUGGCGAAGCUACGCAGAAGGACAUGAGGAUCACCCAUGUUAUAGCGUCUGAGAACAGAUGCAA | 82.8 | 264 |  | 
CUUUUGUGAGGAUAUUAGUAGUAAAUAAAUAAAAUUACUACUUAGAAGGCACAUGAGGAUCACCCAUGUUCCUC | 26.9 | 219 |  | 
GAGCGGGAAACAUGAGGAUCACCCAUGUAAUAAAUCCUCAAGUAGGAUAUGCACACGAGAAGUGUGCAGAAGGGCUACCCGGUC | 29.7 | 46.2 |  | 
GAAGUCUAUUGAGGAUAUCGUUAUCAAAGAUAAUGAGAAGGCAAACAAUCAUGAGGACAUGAGGAUCACCCAUGUUGUGACCAU |  |  | 26.6 | 13.6
GGGAUACACCAGAAGGACAUGAGGAUCACCCAUGUAGGAUAUGGGUACGCCGACAUUGGUCUGCUCUCGGUAGACUUUCCCGAU |  |  | 203 | 39.6
